In PubChem BioAssay:
Activity calls are given as the source filed them.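 How the source made its calls, unless noted: active means viability at or below 30% in both replicate assays; inconclusive means viability at or below 30% in just one of the two assays; inactive means the rest.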

Assays:
[1] = HUVEC growth inhibition – cell-based, human, primary screen (AID 575); conditions: HUVEC proliferation, CellTiter-Glo luminescence, 72 h; at 10 µM; stronger effect = lower value;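 further: 100% = median of untreated cell wells with 0.1% DMSO on each plate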
Method in brief: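 Assay system: primary human umbilical vein endothelial cells / Buffer or medium: endothelial basal medium with 2% FBS plus growth supplements / Compound dosing: one dose, 10 µM final, 0.1% DMSO / Timing: 72 h treatment at 37 °C / Signal: CTG luminescence / Benchmarks: 32 DMSO-only cell-control wells (high), 32 MePR drug-control wells (low) per plate / Plate: collagen-coated 384-well format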

[2] = growth inhibitors of H69AR lung tumor, primary screen, human, duplicate replicates (AID 580;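 active means viability at or under a set limit in both replicates, limit being median viability minus 3 SD, cut at about 48% in these data, passing the limit was not always enough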;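 further: 100% = mean luminescence of untreated wells and 0% = no signal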); conditions: H69AR lung tumor cells viability, ATP luminescence, 72 h; at 10 µM; stronger effect = lower value
[3] = reversal of MRP1-mediated doxorubicin resistance, pilot screen, H69AR cells, doxorubicin co-treatment (AID 601;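 active means viability loss from added drug above about 55%, and viability with drug at most 40%, in both replicates, limit read from the data, passing the limit was not always enough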); conditions: CellTiter-Glo, 72 h, at 10 µM; for differential viability (reversal): stronger effect = higher value
[4] = 384-well plate pilot, post-Golgi transport modulator project, inhibition of yeast transport mutant growth (AID 636; in the data active means inhibition above about 31%); conditions: absorbance 615 nm, about 18 h, stronger effect = higher value
[5] = growth suppression of yeast trafficking mutant, preliminary HTS, modulators of trafficking downstream of Golgi apparatus project, 1536-format plate, OD 615 nm (AID 637; in the data active means inhibition above about 30%); conditions: yeast transport mutant growth, absorbance 615 nm, 18 h; stronger effect = higher value
[6] = H69AR cells + 2 uM doxorubicin, measured here: viability with 2 uM doxorubicin, stronger effect = lower value
[7] = H69AR cells, compound alone cytotoxicity

SMILES | viability [1] | viability [2] | differential viability (reversal) ([3]; H69AR cells + 2 uM doxorubicin) | viability [3, 6] | viability [3, 7] | inhibition [4] | inhibition [5]
O=c1ccn(Cc2ccccc2Cl)cc1 | 99.9% (inactive) | 88.2% (inactive) | 9.77% (inactive) | 78.4% | 88.2% | -4.47% (inactive) | -3.33% (inactive)
CC1CCCC(NC(=O)CN2CCN(Cc3ccc(Cl)cc3)C2=O)C1C (stereo unspecified) | 108% (inactive) | 103% (inactive) | 16.2% (inactive) | 86.4% | 103% | -1.43% (inactive) | 4.92% (inactive)
CC(C)C(c1nnnn1C1CCCC1)N1CCCc2ccccc21 (stereo unspecified) | 80.3% (inactive) | 84.5% (inactive) | -6.77% (inactive) | 91.2% | 84.5% | 1.33% (inactive) | -3.65% (inactive)
COc1ccccc1CC(=O)NCc1ccc2c(c1)OCO2 | 106% (inactive) | 93.5% (inactive) | 9.18% (inactive) | 84.3% | 93.5% | -7.2% (inactive) | 6.19% (inactive)
c1ccc(Cn2nnnc2C(c2ccccn2)N2CCOCC2)cc1 (stereo unspecified) | 107% (inactive) | 94.3% (inactive) | -2.14% (inactive) | 96.5% | 94.3% | -3.25% (inactive) | -6.51% (inactive)
CCn1cnc2cc(NCc3cccc(OC)c3O)ccc21 | 99.3% (inactive) | 92.3% (inactive) | 5.97% (inactive) | 86.3% | 92.3% | -4.47% (inactive) | 0.32% (inactive)
O=C(Cc1ccsc1-c1ccccc1)NO | 72.8% (inactive) | 1.73% (active) | 0.35% (inactive) | 1.39% | 1.73% | -3.82% (inactive) | 4.29% (inactive)
Nc1nc(-c2ccc(Cl)cc2)cc(C(F)(F)F)n1 | 107% (inactive) | 105% (inactive) | 13.3% (inactive) | 91.3% | 105% | -1.82% (inactive) | -1.11% (inactive)
CS(=O)(=O)N(CC(=O)N1CCN(c2cccc(Cl)c2)CC1)C1CCCCC1 | 80.6% (inactive) | 79.6% (inactive) | -7.54% (inactive) | 87.1% | 79.6% | -4.29% (inactive) | -7.78% (inactive)
Cc1cc(C)n(CCCNC(=O)c2ccc(S(=O)(=O)NCc3ccco3)cc2)n1 | 97.6% (inactive) | 94.2% (inactive) | 7.31% (inactive) | 86.9% | 94.2% | -3.77% (inactive) | 3.17% (inactive)
Cc1cc(/C=c2/sc3nc4ccccc4n3c2=O)c(C)n1-c1ccccn1 | 77.6% (inactive) | 63% (inactive) | -2.23% (inactive) | 65.2% | 63% | 2.4% (inactive) | -0.48% (inactive)
Cn1c(=O)c(=O)n(C)c2cc(S(=O)(=O)N3CCCCC3)ccc21 | 111% (inactive) | 100% (inactive) | 16.1% (inactive) | 84.3% | 100% | -3.07% (inactive) | 0.16% (inactive)
Cc1ccc(Nc2nc(CSc3nnc(-c4cccs4)o3)cs2)cc1 | 78.7% (inactive) | 90.5% (inactive) | -1.67% (inactive) | 92.2% | 90.5% | -4.8% (inactive) | -2.22% (inactive)
CN(CCCC(=O)Nc1ccncc1)S(=O)(=O)c1ccc(Cl)cc1 | 56.2% (inactive) | 89% (inactive) | -14.6% (inactive) | 104% | 89% | 0.65% (inactive) | -5.87% (inactive)
COc1ccc(N2CCN(C(=O)CN3C(=O)C4CC=CCC4C3=O)CC2)cc1 (stereo unspecified) | 99.7% (inactive) | 94.6% (inactive) | 3.03% (inactive) | 91.5% | 94.6% | 2.47% (inactive) | 14.8% (inactive)
CCc1cc(-c2[nH]ncc2-c2ccc3c(c2)OCO3)c(O)cc1O | 4.08% (active) | 23.3% (active) | -14.2% (inactive) | 37.5% | 23.3% | 4.94% (inactive) | 27.1% (inactive)
O=C(NCc1ccco1)C1Cc2ccccc2CN1S(=O)(=O)c1ccccc1F (stereo unspecified) | 57.5% (inactive) | 25.3% (active) | -9.23% (inactive) | 34.6% | 25.3% | -1.95% (inactive) | 1.27% (inactive)
COc1cc(C2C3=C(CC(C)(C)CC3=O)Nc3c2c(=O)[nH]c(=O)n3Cc2ccccc2)ccc1O (stereo unspecified) | 83.3% (inactive) | 93.7% (inactive) | 4.23% (inactive) | 89.5% | 93.7% | 0.26% (inactive) | 3.33% (inactive)
